According to publication PMC3576184 (Oncology Letters, 2012):
Entries after “also recorded” stand apart in the source; their conditions may differ. Marks after values point to notes of the source that are not given here.

Legend:
WEHI-3 cells = test: MTT viability assay in WEHI-3 cells; format: cell-based, murine
Summary of the method: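 WEHI-3 murine myelomonocytic cells were grown in RPMI-1640 with 10% FBS, 2 mM L-glutamine, penicillin and streptomycin at 37°C, 5% CO2. About 2×10^4 cells/well were plated for 24 h. Test compound in DMSO was added at final 0.78–25 μM, with 0.1% DMSO as control. After 24 h, viability was read by MTT across three separate experiments.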

[1] = Cytotoxicity on normal human PBMCs; format: cell-based; settings: normal human peripheral blood mononuclear cells (PBMCs)
[2] = Safety evaluation in BALB/c mice; format: in vivo; settings: for BUN (blood urea nitrogen) / Body weight / Liver weight / Spleen weight / sGOT (serum glutamic-oxaloacetic transaminase) / sGPT (serum glutamic-pyruvic transaminase) / ALB (albumin) / LDH (lactate dehydrogenase) / PRO (total protein): mean ± SD, n=6; for ALB (albumin) / LDH (lactate dehydrogenase) / PRO (total protein): blood
Summary of the method: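 30 BALB/c mice in five groups received i.v. PBS, 2-glycofurol solvent, or test compound at 5, 50 or 100 mg/kg/day for 7 days. Mice were killed with CO2 at day 7. Body, liver and spleen weights were recorded. Blood was assayed for LDH, albumin, total protein, sGPT, sGOT and BUN. Spleen and liver went to histopathology. Groups were compared with controls by Student's t-test.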

WEHI-3 cell allograft = test: BALB/c mouse WEHI-3 allograft leukemia model; format: in vivo, BALB/c mice
Summary of the method: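 30 BALB/c mice (6 weeks, 22–25 g) in five groups: 2-glycofurol vehicle; 1×10^7 WEHI-3 cells i.v.; test compound 100 mg/kg/day i.v. for 7 days; cells plus compound; or cells, then compound for 7 days. Weighed every 7 days; killed with CO2 at day 28, spleen and liver weighed. Blood leukocytes were red-cell-lysed, stained, and read by flow cytometry for surface markers including CD11b and CD45.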

HL-60 cells = settings: cited from earlier work
[3] = test system: vascular smooth muscle cells; settings: via inhibition of Ras/MAPK signal pathway; cited from earlier work
rat neutrophils = settings: through suppression of Akt and PLD activation; cited from earlier work
[4] = 5 mg/kg i.v. once daily for 7 days
[5] = 50 mg/kg i.v. once daily for 7 days
[6] = 100 mg/kg i.v. once daily for 7 days
[7] = 100 mg/kg, flow cytometry, vs leukemia group

For `COc1cccc(COc2ccccc2C=O)c1` [CCY-1a-E2, 2-[(3-methoxybenzyl)oxy]benzaldehyde], the IC50 (WEHI-3 cells; Mus musculus, WEHI-3, 24 h, read-out: IC50 (cell viability, MTT)) was 5 µM, the “percentage of viable cells” value (WEHI-3 cells; WEHI-3 cells, 0.78-25 μM, 24 h, MTT) was “decreased the percentage of viable cells in a concentration-dependent manner” and the IC50 [1] was greater than 20 µM. The “BUN (blood urea nitrogen)” value [2, 4] was 30.33 ± 5.02 mg/dL, the Body weight [2, 4] was 28.42±1.13^a g and the Liver weight [2, 4] was 4.42±0.47 g/100 g body weight. For the same compound, the Spleen weight [2, 4] was 0.35±0.06 g/100 g body weight, the “sGOT (serum glutamic-oxaloacetic transaminase)” value [2, 4] was 105.83±22.16 U/l and the “sGPT (serum glutamic-pyruvic transaminase)” value [2, 4] was 41.83±8.94 U/l. The “BUN (blood urea nitrogen)” value [2, 5] was 26.17 ± 2.42 mg/dL, the Body weight [2, 5] was 28.88±1.52^a g and the Liver weight [2, 5] was 4.18±0.33 g/100 g body weight. The Spleen weight [2, 5] was 0.31±0.06 g/100 g body weight, the “sGOT (serum glutamic-oxaloacetic transaminase)” value [2, 5] was 79.98±26.10 U/l and the “sGPT (serum glutamic-pyruvic transaminase)” value [2, 5] was 43.92±16.02 U/l. The “BUN (blood urea nitrogen)” value [2, 6] was 28.92 ± 2.20 mg/dL, the Body weight [2, 6] was 28.90±0.51^a g and the Liver weight [2, 6] was 4.17±0.26 g/100 g body weight. For the same compound, the Spleen weight [2, 6] was 0.37±0.04 g/100 g body weight, the “sGOT (serum glutamic-oxaloacetic transaminase)” value [2, 6] was 115.12±15.08 U/l and the “sGPT (serum glutamic-pyruvic transaminase)” value [2, 6] was 41.83±10.02 U/l. For the same compound, the “sGPT and sGOT levels vs normal range” value ([2]; 5, 50 and 100 mg/kg i.v. for 7 days) was “within the normal value range”, the “histopathology of spleen and liver” value ([2]; 5, 50 and 100 mg/kg, vs vehicle-treated controls, data not shown) was “No significant microscopic aberrations” and the “ALB (albumin)” value [2, 4] was 1.58 ± 0.38 g/dL. For the same compound, the “LDH (lactate dehydrogenase)” value [2, 4] was 298.00±62.22 U/l, the “PRO (total protein)” value [2, 4] was 3.68 ± 0.60 g/dL and the “ALB (albumin)” value [2, 5] was 1.73 ± 0.26 g/dL. The “LDH (lactate dehydrogenase)” value [2, 5] was 244.83±46.99 U/l, the “PRO (total protein)” value [2, 5] was 4.06 ± 0.58 g/dL and the “ALB (albumin)” value [2, 6] was 1.84 ± 0.13 g/dL. The “LDH (lactate dehydrogenase)” value [2, 6] was 270.83±42.09 U/l, the “PRO (total protein)” value [2, 6] was 4.77 ± 0.46 g/dL and the “level of CD11b on leukocytes” value (WEHI-3 cell allograft; [7]) was “significantly decreased”. The “level of CD45 on leukocytes” value (WEHI-3 cell allograft; [7]) was “significantly decreased”, the Liver weight (WEHI-3 cell allograft; 100 mg/kg/day i.v. 7 days, day 28) was “significantly different; also recorded: inhibited the spleen and liver growth” and the “body weight vs control mice” value (WEHI-3 cell allograft; CCY-1a-E2 100 mg/kg group (no WEHI-3 cells), i.v. 7 days, up to day 28) was “not significantly decreased”. The “infiltration of immature myeloblastic cells into the splenic red pulp (histopathology)” value (WEHI-3 cell allograft; treated leukemic mice vs untreated leukemia group, data not shown) was “eliminated”, the apoptosis (HL-60 cells) was “induced cell apoptosis” and the cell cycle effect (HL-60 cells) was “induced G2/M phase arrest”. The “percentage of viable cells” value (HL-60 cells) was “decreased the percentage of viable cells”.

For `O=Cc1ccccc1OCc1ccccc1` [2-benzyloxybenzaldehyde], the “effect on cell proliferation” value [3] is listed as “exhibited antiproliferative effects” and the superoxide anion generation (rat neutrophils) is listed as “inhibits superoxide anion generation”.
